Results from ChEMBL document CHEMBL1149629 (Bioorg Med Chem, 2007).
Active and inactive are the calls of the source. The rule behind the calls is not given here.

What was measured:
[1] = molecular target: T1, Serine/threonine-protein kinase Chk1 (Homo sapiens, UniProt O14757); assay: Inhibition of human Chk1
T1 sequence (O14757 whole entry): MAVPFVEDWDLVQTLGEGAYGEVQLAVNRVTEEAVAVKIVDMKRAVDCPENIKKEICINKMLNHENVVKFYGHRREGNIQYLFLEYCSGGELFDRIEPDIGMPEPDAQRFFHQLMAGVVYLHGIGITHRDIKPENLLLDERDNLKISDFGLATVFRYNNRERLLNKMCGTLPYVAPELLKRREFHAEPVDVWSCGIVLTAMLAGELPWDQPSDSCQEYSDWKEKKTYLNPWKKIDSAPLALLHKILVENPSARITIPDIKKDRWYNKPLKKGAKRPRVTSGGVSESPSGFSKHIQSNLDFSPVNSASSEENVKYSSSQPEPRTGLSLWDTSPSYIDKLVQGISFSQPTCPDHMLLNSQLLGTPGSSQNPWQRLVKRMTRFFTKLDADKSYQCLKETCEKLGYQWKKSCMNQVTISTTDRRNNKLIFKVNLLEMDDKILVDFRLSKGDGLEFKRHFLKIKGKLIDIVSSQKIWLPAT
Method in brief: (§1)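 Chk1 from a commercial source or purified as GST–Chk1 from baculovirus-infected Sf9 cells. Assay based on a published method. Percent inhibition determined at 10 µM; IC50 determined for selected compounds.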

[2] = molecular target: T2, Serine/threonine-protein kinase Chk1 (Homo sapiens) (UniProt O14757); assay: Inhibition of human Chk1 at 10 uM; method in brief: as §1
T2 sequence (whole entry): T1 sequence (O14757 whole entry)

[3] = system: L1210; assay: Antiproliferative activity against mouse L1210 cells […] by microculture tetrazolium assay; assay type: functional, cell-based
Method in brief: (§2)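 Tumor cells (ATCC) grown in RPMI 1640 with 10% fetal calf serum, 2 mM L-glutamine, penicillin/streptomycin, 10 mM HEPES pH 7.4. Continuous exposure to graded concentrations for four doubling times, then MTT added and incubated 4 h at 37 °C. Formazan dissolved in DMSO, optical density read. IC50 = concentration reducing OD by 50% versus untreated controls.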

[4] = system: DU-145; assay: Antiproliferative activity against human DU145 cells […] by microculture tetrazolium assay; assay type: functional, cell-based; method in brief: as §2
[5] = system: A549; assay: Antiproliferative activity against human A549 cells […] by microculture tetrazolium assay; assay type: functional, cell-based; method in brief: as §2
[6] = system: HT-29; assay: Antiproliferative activity against human HT29 cells […] by microculture tetrazolium assay; assay type: functional, cell-based; method in brief: as §2
[7] = molecular target: Proto-oncogene tyrosine-protein kinase Src (Homo sapiens) (UniProt P12931); assay: Inhibition of Src tyrosine kinase at 1 uM after 20 mins
Sequence of Proto-oncogene tyrosine-protein kinase Src (Homo sapiens) (P12931 2-536 limits assumed): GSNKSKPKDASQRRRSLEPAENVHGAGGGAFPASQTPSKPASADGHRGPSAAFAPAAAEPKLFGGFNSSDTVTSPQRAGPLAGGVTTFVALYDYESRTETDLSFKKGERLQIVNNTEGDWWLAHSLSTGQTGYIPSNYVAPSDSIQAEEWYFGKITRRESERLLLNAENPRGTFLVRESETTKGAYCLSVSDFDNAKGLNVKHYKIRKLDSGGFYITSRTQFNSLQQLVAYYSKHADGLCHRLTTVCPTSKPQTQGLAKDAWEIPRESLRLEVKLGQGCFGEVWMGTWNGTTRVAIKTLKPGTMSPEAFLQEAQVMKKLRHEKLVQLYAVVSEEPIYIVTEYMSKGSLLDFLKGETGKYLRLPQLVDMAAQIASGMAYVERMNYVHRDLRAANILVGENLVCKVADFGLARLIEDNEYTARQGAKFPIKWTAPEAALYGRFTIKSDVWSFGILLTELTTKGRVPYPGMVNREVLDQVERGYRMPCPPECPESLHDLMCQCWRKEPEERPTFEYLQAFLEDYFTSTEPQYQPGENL

[8] = species: Homo sapiens; assay: Binding affinity to DNA assessed as melting temperature
[9] = molecular target: T3, DNA topoisomerase 1 (Homo sapiens) (UniProt P11387); assay: Inhibition of topoisomerase 1
T3 sequence (whole entry): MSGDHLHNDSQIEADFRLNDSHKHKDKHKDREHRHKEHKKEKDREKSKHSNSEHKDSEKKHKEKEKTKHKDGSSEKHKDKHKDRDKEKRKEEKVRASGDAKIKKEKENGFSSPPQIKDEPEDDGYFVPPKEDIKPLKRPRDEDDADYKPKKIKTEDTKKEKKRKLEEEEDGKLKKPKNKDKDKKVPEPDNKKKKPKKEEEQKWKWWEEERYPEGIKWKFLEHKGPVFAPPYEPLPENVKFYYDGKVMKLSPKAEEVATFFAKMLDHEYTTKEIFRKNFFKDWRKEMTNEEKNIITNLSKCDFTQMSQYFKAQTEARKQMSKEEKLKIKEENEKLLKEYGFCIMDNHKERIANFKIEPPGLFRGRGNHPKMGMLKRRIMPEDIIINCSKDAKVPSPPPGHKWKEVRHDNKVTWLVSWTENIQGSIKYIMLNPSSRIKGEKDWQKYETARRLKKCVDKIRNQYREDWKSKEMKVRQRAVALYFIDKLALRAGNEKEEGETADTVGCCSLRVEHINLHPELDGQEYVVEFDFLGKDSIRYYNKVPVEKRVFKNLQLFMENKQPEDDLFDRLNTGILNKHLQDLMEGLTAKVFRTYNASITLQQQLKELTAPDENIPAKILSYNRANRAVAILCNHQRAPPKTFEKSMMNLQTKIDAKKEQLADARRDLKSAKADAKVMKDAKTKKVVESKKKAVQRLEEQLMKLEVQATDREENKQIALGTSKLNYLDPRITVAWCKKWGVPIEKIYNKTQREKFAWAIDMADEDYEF

[10] = molecular target: T3, DNA topoisomerase 1 (Homo sapiens); assay: Inhibition of topoisomerase 1 upto 50 uM
Method in brief: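 DNA relaxation and DNA cleavage assays with topoisomerase I, run following published procedures, with compounds up to 50 µM.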

[11] = molecular target: T2, Serine/threonine-protein kinase Chk1 (Homo sapiens); assay: Inhibition of Chk1 at 1 uM
[12] = molecular target: AMP-activated protein kinase, AMPK (Homo sapiens) (UniProt P54646+O43741+P54619+Q9UGJ0+Q9Y478+Q13131+Q9UGI9); assay: Inhibition of AMPK at 1 uM; assay type: protein-complex assay
Method in brief: (§3)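 Single-concentration (1 µM) inhibition profiling carried out through a commercial kinase profiler screening service.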

[13] = species: Homo sapiens; assay: Inhibition of CAMK2 at 1 uM; method in brief: as §3
[14] = molecular target: Cyclin-dependent kinase 2 (Homo sapiens) (UniProt P24941); assay: Inhibition of CDK2/cyclin A at 1 uM; method in brief: as §3
[15] = species: Homo sapiens; assay: Inhibition of CK1 at 1 uM; method in brief: as §3
[16] = species: Homo sapiens; assay: Inhibition of FGFR3 at 1 uM; method in brief: as §3
[17] = species: Homo sapiens; assay: Inhibition of GSK3 at 1 uM; method in brief: as §3
[18] = molecular target: Tyrosine-protein kinase Lck (Homo sapiens) (UniProt P06239); assay: Inhibition of LCK at 1 uM; method in brief: as §3
Sequence of Tyrosine-protein kinase Lck (Homo sapiens) (P06239 2-509 limits assumed): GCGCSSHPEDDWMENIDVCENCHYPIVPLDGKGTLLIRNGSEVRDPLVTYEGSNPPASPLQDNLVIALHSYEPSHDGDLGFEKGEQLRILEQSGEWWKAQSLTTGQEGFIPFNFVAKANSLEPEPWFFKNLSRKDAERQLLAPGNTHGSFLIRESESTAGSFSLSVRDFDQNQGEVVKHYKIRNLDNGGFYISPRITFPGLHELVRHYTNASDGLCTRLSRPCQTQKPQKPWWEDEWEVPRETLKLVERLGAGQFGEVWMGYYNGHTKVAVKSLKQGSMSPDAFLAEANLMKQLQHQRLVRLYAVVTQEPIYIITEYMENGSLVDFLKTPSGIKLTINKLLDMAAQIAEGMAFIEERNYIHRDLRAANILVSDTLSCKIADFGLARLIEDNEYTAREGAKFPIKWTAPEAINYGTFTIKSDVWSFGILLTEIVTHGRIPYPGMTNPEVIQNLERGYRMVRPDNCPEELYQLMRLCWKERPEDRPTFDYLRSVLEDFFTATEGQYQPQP

[19] = molecular target: Mitogen-activated protein kinase 1 (Homo sapiens) (UniProt P28482); assay: Inhibition of MAPK1 at 1 uM; method in brief: as §3
Sequence of Mitogen-activated protein kinase 1 (Homo sapiens) (P28482 whole entry): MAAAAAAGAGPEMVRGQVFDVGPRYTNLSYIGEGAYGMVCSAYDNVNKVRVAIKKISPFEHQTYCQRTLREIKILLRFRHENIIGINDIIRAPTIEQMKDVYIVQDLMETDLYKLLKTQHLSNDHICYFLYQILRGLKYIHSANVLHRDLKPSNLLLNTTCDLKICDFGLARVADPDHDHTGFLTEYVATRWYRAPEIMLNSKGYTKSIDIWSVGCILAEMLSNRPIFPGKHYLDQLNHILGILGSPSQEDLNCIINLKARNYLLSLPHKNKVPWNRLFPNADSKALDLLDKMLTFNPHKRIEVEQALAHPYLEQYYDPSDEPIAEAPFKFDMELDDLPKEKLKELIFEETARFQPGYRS

[20] = molecular target: MAP kinase-activated protein kinase 2 (Homo sapiens) (UniProt P49137); assay: Inhibition of MAPKAPK2 at 1 uM; method in brief: as §3
Sequence of MAP kinase-activated protein kinase 2 (Homo sapiens) (P49137 whole entry, looked up): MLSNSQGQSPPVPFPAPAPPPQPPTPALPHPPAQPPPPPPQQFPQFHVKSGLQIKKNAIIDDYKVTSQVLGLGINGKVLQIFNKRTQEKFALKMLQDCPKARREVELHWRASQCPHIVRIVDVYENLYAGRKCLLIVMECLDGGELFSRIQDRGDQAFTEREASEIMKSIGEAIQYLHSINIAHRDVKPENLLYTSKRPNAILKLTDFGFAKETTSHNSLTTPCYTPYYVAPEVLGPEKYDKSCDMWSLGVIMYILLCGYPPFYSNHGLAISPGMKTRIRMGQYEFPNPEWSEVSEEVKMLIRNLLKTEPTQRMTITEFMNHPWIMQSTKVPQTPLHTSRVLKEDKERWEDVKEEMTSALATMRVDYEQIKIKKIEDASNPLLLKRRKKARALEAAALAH

[21] = molecular target: Ribosomal protein S6 kinase beta-1 (Homo sapiens) (UniProt P23443); assay: Inhibition of P70S6K at 1 uM; method in brief: as §3
Sequence of Ribosomal protein S6 kinase beta-1 (Homo sapiens) (P23443 whole entry, looked up): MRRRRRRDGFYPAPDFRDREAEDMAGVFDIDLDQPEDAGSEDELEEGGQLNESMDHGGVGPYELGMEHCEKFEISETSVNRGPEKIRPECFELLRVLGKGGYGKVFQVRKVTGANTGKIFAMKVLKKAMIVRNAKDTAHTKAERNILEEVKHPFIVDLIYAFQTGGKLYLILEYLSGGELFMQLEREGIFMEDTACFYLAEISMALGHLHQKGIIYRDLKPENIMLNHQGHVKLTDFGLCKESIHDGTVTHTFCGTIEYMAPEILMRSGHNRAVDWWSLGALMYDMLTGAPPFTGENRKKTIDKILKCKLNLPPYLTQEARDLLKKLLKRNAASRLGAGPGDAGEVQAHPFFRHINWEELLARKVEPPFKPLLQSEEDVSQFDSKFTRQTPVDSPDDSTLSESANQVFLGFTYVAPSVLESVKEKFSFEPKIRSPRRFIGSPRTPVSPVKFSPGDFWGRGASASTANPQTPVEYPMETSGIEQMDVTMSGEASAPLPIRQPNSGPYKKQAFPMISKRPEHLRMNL

[22] = species: Homo sapiens; assay: Inhibition of PKA at 1 uM; method in brief: as §3
[23] = molecular target: Protein kinase C beta type (Homo sapiens) (UniProt P05771); assay: Inhibition of PKCbeta at 1 uM; method in brief: as §3
Sequence of Protein kinase C beta type (Homo sapiens) (P05771 2-671 limits assumed): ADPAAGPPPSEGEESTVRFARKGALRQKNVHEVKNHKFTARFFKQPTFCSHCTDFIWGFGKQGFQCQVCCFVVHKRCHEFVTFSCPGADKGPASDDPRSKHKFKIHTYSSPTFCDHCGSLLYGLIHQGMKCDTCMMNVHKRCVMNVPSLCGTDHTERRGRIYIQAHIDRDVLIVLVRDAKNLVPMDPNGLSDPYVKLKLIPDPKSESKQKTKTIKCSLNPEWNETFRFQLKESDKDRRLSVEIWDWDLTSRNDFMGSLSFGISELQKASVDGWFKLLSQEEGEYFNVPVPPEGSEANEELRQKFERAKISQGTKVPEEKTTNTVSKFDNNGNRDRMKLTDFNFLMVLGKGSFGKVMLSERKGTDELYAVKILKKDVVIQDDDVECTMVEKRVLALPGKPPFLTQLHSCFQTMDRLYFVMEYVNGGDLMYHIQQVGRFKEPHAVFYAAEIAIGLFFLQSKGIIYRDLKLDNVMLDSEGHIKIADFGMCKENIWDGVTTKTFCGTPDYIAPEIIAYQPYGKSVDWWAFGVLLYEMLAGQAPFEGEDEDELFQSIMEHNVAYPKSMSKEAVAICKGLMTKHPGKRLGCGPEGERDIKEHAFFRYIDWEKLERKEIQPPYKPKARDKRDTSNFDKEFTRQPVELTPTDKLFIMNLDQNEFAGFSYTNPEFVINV

[24] = molecular target: Protein kinase C alpha type (Homo sapiens) (UniProt P17252); assay: Inhibition of PKCalpha at 1 uM; method in brief: as §3
[25] = molecular target: T4, Protein kinase C epsilon type (Homo sapiens) (UniProt Q02156); assay: Inhibition of PKCepsilon at 1 uM; method in brief: as §3
T4 sequence (whole entry): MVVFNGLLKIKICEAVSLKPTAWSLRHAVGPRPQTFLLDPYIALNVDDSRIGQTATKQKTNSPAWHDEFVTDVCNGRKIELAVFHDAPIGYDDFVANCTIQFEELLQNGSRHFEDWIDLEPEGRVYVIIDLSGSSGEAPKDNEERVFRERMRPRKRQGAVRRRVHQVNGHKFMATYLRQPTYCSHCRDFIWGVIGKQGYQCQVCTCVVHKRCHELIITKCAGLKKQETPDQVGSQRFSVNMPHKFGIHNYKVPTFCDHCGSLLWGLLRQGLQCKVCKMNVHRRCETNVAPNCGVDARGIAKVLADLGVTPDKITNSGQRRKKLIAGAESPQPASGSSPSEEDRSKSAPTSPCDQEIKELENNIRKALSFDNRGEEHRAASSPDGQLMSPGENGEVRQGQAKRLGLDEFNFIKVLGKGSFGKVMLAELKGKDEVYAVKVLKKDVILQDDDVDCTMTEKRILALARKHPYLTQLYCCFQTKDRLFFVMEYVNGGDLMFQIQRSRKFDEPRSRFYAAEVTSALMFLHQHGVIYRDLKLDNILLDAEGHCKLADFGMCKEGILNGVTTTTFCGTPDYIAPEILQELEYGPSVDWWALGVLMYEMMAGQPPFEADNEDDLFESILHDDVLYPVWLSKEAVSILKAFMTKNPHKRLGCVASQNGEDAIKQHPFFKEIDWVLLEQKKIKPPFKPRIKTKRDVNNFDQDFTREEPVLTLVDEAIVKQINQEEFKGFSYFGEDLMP

IC50 [1] [µM]	inhibition [2] [%]	IC50 [3] [µM]	IC50 [4] [µM]	IC50 [5] [µM]	IC50 [6] [µM]	Structure (SMILES)	other results
0.024	85	3.1	1.4	2	3.3	O=C1NC(=O)c2c1c1c3ccccc3[nH]c1c1cccn21	inhibition [7]: 32.5%; Activity [8]: inactive; Activity [9]: inactive; Activity [10]: inactive
–	15.1	> 100	56.1	78.5	52.5	CN1C(=O)c2c(n3cncc3c3c2c2cccnc2n3[C@@H]2O[C@H](CO)[C@@H](O)[C@H](O)[C@H]2O)C1=O	–
0.64	54.8	27	–	23.2	13.7	O=C1NC(=O)c2c1c1c3cc(OCc4ccccc4)ccc3[nH]c1c1cccn21	–

Further lines, the compound ahead of its results:

Structure (SMILES)	IC50 [1] [µM]	inhibition [2] [%]	IC50 [3] [µM]	IC50 [4] [µM]	IC50 [5] [µM]	IC50 [6] [µM]	other results
O=C1NC(=O)c2c1c1c3cccnc3[nH]c1c1cccn21	3.6	76.6	29.2	4.6	19.7	17.1	–
CN1C(=O)c2c(n3cccc3c3[nH]c4ccc(O)cc4c23)C1=O	–	54.1	5.4	–	8.8	26.5	–
CN1C(=O)c2c(n3cncc3c3[nH]c4ncccc4c23)C1=O	–	11.6	8.8	13.5	7.4	9.7	–
CN1C(=O)c2c(n3cccc3c3[nH]c4ccc(Br)cc4c23)C1=O	–	7.1	48.7	> 100	67	88.3	–
CN1C(=O)c2c(n3cccc3c3[nH]c4ccc(OCc5ccccc5)cc4c23)C1=O	–	10.3	42.7	22.7	20	35.9	Activity [8]: inactive; Activity [9]: inactive; Activity [10]: inactive
O=C1NC(=O)c2c1c1c3cc(Br)ccc3[nH]c1c1cccn21	0.066	87.9	12.5	21.7	20.9	29	% activity [11]: 14%; % activity [12]: 46%; % activity [13]: 55%; % activity [14]: 88%; % activity [15]: 104%; % activity [16]: 50%; % activity [17]: 44%; % activity [18]: 91%; % activity [19]: 88%; % activity [20]: 99%; % activity [21]: 26%; % activity [22]: 103%; % activity [23]: 98%; % activity [24]: 85%; % activity [25]: 90%; inhibition [7]: 22.3%
